# Results as given in ChEMBL document CHEMBL3769305, “Glucose-functionalized amino-OPEs as biocompatible photosensitizers in PDT” (Eur J Med Chem, 2016).
# The source made the active and inactive calls. The rule behind the calls is not given here.
# Assays:
# [1] = system: HaCaT; test: Drug uptake in human HaCaT cells at 1 uM after 6 hrs by fluorescence microscopy; assay type: ADME, cell-based
# How it was run: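 Cells on glass coverslips at 60–70% confluence were exposed to 1×10^-6 M compound in medium with 1% FBS (DMSO <0.5%) for 6 h at 37 °C. After two PBS washes they were imaged live under UV excitation (365 nm), with blue excitation (460–490 nm) also used. Untreated cells served as autofluorescence controls.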
# [2] = Drug uptake in endoplasmic reticulum of human Hep2 cells at 1 uM after 6 hrs by ER-tracker dye-based fluorescence microscopy; assay type: ADME, cell-based; conditions: hep-2, 6 h
# How it was run: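 Cells grown on glass coverslips were incubated with 1×10^-6 M photosensitizer for 6 h at 37 °C, washed twice in PBS and imaged live by fluorescence microscopy. Organelle probes (ER-Tracker, ex 374/em 430 nm; NBD-Golgi, ex 466/em 536 nm) were applied for 30 min at the supplier's concentrations, and their patterns were compared with the compound signal.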
# [3] = Dark toxicity against human HeLa cells assessed as cell survival at 5 uM incubated for 6 hrs measured after 24 hrs by MTT assay; assay type: cell-based; conditions: read-out: Survival
# How it was run: (§1)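 Cells (HaCaT and HeLa in DMEM, HEp-2 in RPMI, each with 10% FBS, at 37 °C and 5% CO2) were treated at 60–70% confluence. The compound was added from a 10^-3 M DMSO stock in medium with 1% FBS (final DMSO <0.5%) at 3·10^-6 to 2.5·10^-5 M and kept in the dark (6 h per table footnote, 18 h per methods). After 24 h, MTT at 50 µg/mL for 4 h, read at 542 nm as % of control OD.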
# [4] = Dark toxicity against human HeLa cells assessed as cell survival at 10 uM incubated for 6 hrs measured after 24 hrs by MTT assay; assay type: cell-based; conditions: read-out: Survival; how it was run: as §1
# [5] = Dark toxicity against human Hep2 cells assessed as cell survival at 3 uM incubated for 6 hrs measured after 24 hrs by MTT assay; assay type: cell-based, HEp-2; conditions: read-out: Survival; how it was run: as §1
# [6] = system: HaCaT; test: Phototoxicity against human HaCaT cells assessed as cell lethality at 3 to 250 uM incubated for 6 hrs followed by UV irradiation at 0.5 J/cm'2 measured after 24 hrs by MTT assay; assay type: cell-based
# How it was run: (§2)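 Cultures at 60–70% confluence were loaded with the photosensitizer for 6 h in medium with 1% FBS and <0.5% DMSO. Medium was then replaced and cells were irradiated with UVA (300–400 nm, 15.9 W/m² at 10 cm), then washed and kept in complete medium for 24 h. Survival was read by MTT (50 µg/mL, 4 h, 542 nm) as % of untreated control OD.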
# [7] = system: HeLa; test: Phototoxicity against human HeLa cells assessed as cell lethality at 3 to 250 uM incubated for 6 hrs followed by UV irradiation at 0.5 J/cm'2 measured after 24 hrs by MTT assay; assay type: functional; how it was run: as §2
# [8] = Phototoxicity against human Hep2 cells assessed as cell lethality at 3 to 250 uM incubated for 6 hrs followed by UV irradiation at 0.5 J/cm'2 measured after 24 hrs by MTT assay; assay type: functional, HEp-2; how it was run: as §2
# [9] = Phototoxicity against human Hep2 cells assessed as cell lethality at 3 to 250 uM incubated for 6 hrs followed by UV irradiation at 1 J/cm'2 measured after 24 hrs by MTT assay; assay type: functional, HEp-2; how it was run: as §2
# [10] = system: HaCaT; test: Phototoxicity against human HaCaT cells assessed as cell lethality at 3 to 250 uM incubated for 6 hrs followed by UV irradiation at 2 J/cm'2 measured after 24 hrs by MTT assay; assay type: cell-based; how it was run: as §2
# [11] = system: HaCaT; test: Induction of cell morphological changes in human HaCaT cells assessed as cell elongation at 3 to 5 uM after 24 hrs by Hoechst 33258 staining-based phase contrast microscopy in presence of UVA light
# [12] = system: HaCaT; test: Induction of cell morphological changes in human HaCaT cells assessed as appearance of apoptotic cells with membrane blebbing at 3 to 5 uM after 24 hrs by Hoechst 33258 staining-based phase contrast microscopy in presence of UVA light
# [13] = system: HaCaT; test: Induction of cell morphological changes in human HaCaT cells assessed as appearance of necrotic cells with loss of membrane integrity at 3 to 5 uM after 24 hrs by Hoechst 33258 staining-based phase contrast microscopy in presence of UVA light
# [14] = system: HEp-2; test: Induction of cell morphological changes in human Hep2 cells assessed as cytoplasmic vacuolization at 3 to 5 uM after 24 hrs by Hoechst 33258 staining-based phase contrast microscopy in presence of UVA light; assay type: functional
# [15] = system: HeLa; test: Induction of morphological changes in human HeLa cells assessed as nuclear retraction at LD50 after 24 hrs by Hoechst 33258 staining-based fluorescence microscopy in presence of UVA light; assay type: functional, cell-based
# [16] = system: HEp-2; test: Induction of morphological changes in human Hep2 cells assessed as nuclear retraction at LD50 after 24 hrs by Hoechst 33258 staining-based fluorescence microscopy in presence of UVA light; assay type: functional, cell-based
# [17] = system: HEp-2; test: Induction of apoptotic morphological changes in human Hep2 cells at LD50 after 24 hrs by Hoechst 33258 staining-based fluorescence microscopy in presence of UVA light; assay type: functional, cell-based
# [18] = system: HaCaT; test: Phototoxicity against human HaCaT cells assessed as appearance of rounded cells at LD50 after 24 hrs by acridine orange/ethidium bromide staining-based assay in presence of 0.25 to 0.5 J/cm'2 UVA light; assay type: cell-based
# How it was run: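 Cells (HaCaT, HeLa in DMEM; HEp-2 in RPMI; 10% FBS) at 60–70% confluence were incubated 6 h with 3·10^-6 M photosensitizer (DMSO stock diluted in medium with 1% FBS, final DMSO <0.5%). Medium was replaced and cells were given 0.25 J/cm² UVA (300–400 nm). 24 h later, cells were stained live with 50 µg/ml AO plus 50 µg/ml EtBr in PBS. Within 15 min, 200 cells per condition were scored as living, rounded, apoptotic or necrotic.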
# [19] = Induction of microtubule disruption in human HaCaT cells at LD50 after 24 hrs by immunofluorescence assay in presence of UVA light; assay type: cell-based
# [20] = system: HEp-2; test: Induction of microtubule disruption in human Hep2 cells assessed as increase in mitotic index at LD50 after 24 hrs by immunofluorescence assay in presence of UVA light; assay type: cell-based
# [21] = system: HeLa; test: Induction of microtubule disruption in human HeLa cells assessed as increase in altered metaphase at LD50 after 24 hrs by immunofluorescence assay in presence of UVA light; assay type: cell-based
# [22] = Induction of microtubule disruption in human HaCaT cells assessed as appearance of apoptotic morphology at LD50 after 24 hrs by immunofluorescence assay in presence of UVA light; assay type: cell-based
# [23] = system: HeLa; test: Induction of cell morphological changes in human HeLa cells assessed as deep deformation of cell membrane at LD90 after 24 hrs by Hoechst 33258 staining-based phase contrast microscopy in presence of 1 to 2 J/Cm'2 UVA light; assay type: functional
# [24] = system: HaCaT; test: Induction of cell morphological changes in human HaCaT cells assessed as deep deformation of cell membrane at LD90 after 24 hrs by Hoechst 33258 staining-based phase contrast microscopy in presence of 1 to 2 J/Cm'2 UVA light
SMILES,Drug uptake [1],Drug uptake [2],"viability at 6 h, 5 µM [3] [%]","viability at 6 h, 10 µM [4] [%]","viability at 6 h, 3 µM [5] [%]",mortality [6] [%],mortality [7] [%],mortality [8] [%],mortality [9] [%],mortality [10] [%],Activity [11],Activity [12],Activity [13],Activity [14],Activity [15],Activity [16],Activity [17],Activity [18],Activity [19],Activity [20],further results
COc1cc(C#Cc2ccc(C#Cc3cc(OC)c(C#CCO[C@@H]4O[C@H](CO)[C@@H](O)[C@H](O)[C@H]4O)cc3OC)c(N(C)C)c2)c(OC)cc1C#CCO[C@@H]1O[C@H](CO)[C@@H](O)[C@H](O)[C@H]1O,Active,Active,95.4,82.2,97.2,> 50,>50,>50,>50,> 50,Toxic,Toxic,Toxic,Active,Active,Active,Active,Toxic,Toxic,Active,Activity [21]: Active; Activity [22]: Toxic; Activity [23]: Active; Activity [24]: Toxic
COc1cc(C#Cc2ccc(C#CCO[C@@H]3O[C@H](CO)[C@@H](O)[C@H](O)[C@H]3O)cc2N(C)C)c(OC)cc1C#Cc1ccc(C#CCO[C@@H]2O[C@H](CO)[C@@H](O)[C@H](O)[C@H]2O)cc1N(C)C,Active,Active,93.5,76.9,97.7,> 50,>50,>50,>50,> 50,Toxic,Toxic,Toxic,Active,Active,Active,Active,Toxic,Toxic,Active,Activity [21]: Active; Activity [22]: Toxic; Activity [23]: Active; Activity [24]: Toxic
